Data reported in ChEMBL document CHEMBL2434969, “[(4-Hydroxyl-benzo[4,5]thieno[3,2-c]pyridine-3-carbonyl)-amino]-acetic acid derivatives; HIF prolyl 4-hydroxylase inhibitors as oral erythropoietin secretagogues” (Bioorg Med Chem Lett, 2013).
Active and inactive are the calls of the source. The rule behind the calls is not given here.

Experiments:
[1] = Volume of distribution at steady state in CD1 mouse at 4 mg/kg, iv; type: ADME, organism-based; design: dose 4 mg/kg, route intravenous; details: in vivo, read-out: Vdss
[2] = Metabolic stability in mouse microsomes assessed as compound remaining measured at 60 mins; type: ADME, Microsome; details: read-out: Stability
[3] = Cmax in CD1 mouse at 20 mg/kg, po; type: ADME, organism-based; design: dose 20 mg/kg, route oral; details: in vivo
[4] = Metabolic stability in mouse S9 fraction assessed as compound remaining measured at 60 mins; type: ADME; details: s9, 1 h
[5] = Clearance in CD1 mouse at 4 mg/kg, iv; type: ADME, organism-based; design: dose 4 mg/kg, route intravenous; details: in vivo
[6] = Metabolic stability in human microsomes assessed as compound remaining measured at 60 mins; type: ADME, Microsome; details: read-out: Stability
[7] = Half life in CD1 mouse at 4 mg/kg, iv; type: ADME, organism-based; design: dose 4 mg/kg, route intravenous; details: in vivo
[8] = AUC (0 to t) in CD1 mouse at 4 mg/kg, iv; type: ADME, organism-based; design: dose 4 mg/kg, route intravenous; details: plasma
[9] = AUC (0 to t) in CD1 mouse at 20 mg/kg, po; type: ADME, organism-based; design: dose 20 mg/kg, route oral; details: plasma
[10] = Metabolic stability in human S9 fraction assessed as compound remaining measured at 60 mins; type: ADME; details: read-out: Stability
[11] = Bioavailability in CD1 mouse at 4 mg/kg, iv; type: ADME, organism-based; details: in vivo
[12] = Tmax in CD1 mouse at 20 mg/kg, po; type: ADME, organism-based; design: dose 20 mg/kg, route oral; details: in vivo
Mus musculus [13] = experiment: Anti-anemia activity in ICR mouse assessed as increase in red blood cell count at 50 mg/kg, qd administered for 4 days measured on day 8; type: functional, organism-based; design: dose 50 mg/kg
Method in brief: (§1)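 Normal male ICR mice, 6 weeks old, dosed once daily for 4 days (QDx4) or 12 days (QDx12) alongside a vehicle group. Mice were split into groups by blood sampling day (D5, D8, D13, D16). Hematocrit, RBC count and Hb were measured in blood. Statistics: P<0.05 and P<0.01 vs vehicle at each sampling time.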

Mus musculus [14] = experiment: Anti-anemia activity in ICR mouse assessed as increase in hematocrit level at 50 mg/kg, qd administered for 12 days measured on day 16; type: functional, organism-based; design: dose 50 mg/kg; method in brief: as §1
Mus musculus [15] = experiment: Anti-anemia activity in ICR mouse assessed as increase in hematocrit level at 50 mg/kg, qd administered for 4 days measured on day 5; type: functional, organism-based; design: dose 50 mg/kg; method in brief: as §1
Mus musculus [16] = experiment: Anti-anemia activity in ICR mouse assessed as increase in hemoglobin level at 50 mg/kg, qd administered for 4 days measured on day 8; type: functional, organism-based; design: dose 50 mg/kg; method in brief: as §1
Mus musculus [17] = experiment: Anti-anemia activity in ICR mouse assessed as increase in hemoglobin level at 50 mg/kg, qd administered for 4 days measured on day 5; type: functional, organism-based; design: dose 50 mg/kg; method in brief: as §1
Mus musculus [18] = experiment: Anti-anemia activity in ICR mouse assessed as increase in hemoglobin level at 50 mg/kg, qd administered for 12 days measured on day 13; type: functional, organism-based; design: dose 50 mg/kg; method in brief: as §1
Mus musculus [19] = experiment: Anti-anemia activity in ICR mouse assessed as increase in red blood cell count at 50 mg/kg, qd administered for 12 days measured on day 16; type: functional, organism-based; design: dose 50 mg/kg; method in brief: as §1
Mus musculus [20] = experiment: Anti-anemia activity in ICR mouse assessed as increase in hemoglobin level at 50 mg/kg, qd administered for 12 days measured on day 16; type: functional, organism-based; design: dose 50 mg/kg; method in brief: as §1
Mus musculus [21] = experiment: Anti-anemia activity in ICR mouse assessed as increase in hematocrit level at 50 mg/kg, qd administered for 12 days measured on day 13; type: functional, organism-based; design: dose 50 mg/kg; method in brief: as §1
Mus musculus [22] = experiment: Anti-anemia activity in ICR mouse assessed as increase in red blood cell count at 50 mg/kg, qd administered for 4 days measured on day 5; type: functional, organism-based; design: dose 50 mg/kg; method in brief: as §1
Mus musculus [23] = experiment: Anti-anemia activity in ICR mouse assessed as increase in red blood cell count at 50 mg/kg, qd administered for 12 days measured on day 13; type: functional, organism-based; design: dose 50 mg/kg; method in brief: as §1
Mus musculus [24] = experiment: Anti-anemia activity in ICR mouse assessed as increase in hematocrit level at 50 mg/kg, qd administered for 4 days measured on day 8; type: functional, organism-based; design: dose 50 mg/kg; method in brief: as §1

With `O=C(O)CNC(=O)c1nc(Cl)c2c(sc3ccccc32)c1O` the Vd [1] was 0.503 L/kg, the remaining at 1 h [2] was 68.6% and the Cmax [3] was 15100 ng/mL. The Stability [4] was 125.7%, the clearance [5] was 3.92 mL/min/kg and the remaining at 1 h [6] was 119%. The half-life [7] was 2.79 h, the AUC(0-t) [8] was 17000 ng·h/mL and the AUC(0-t) [9] was 53700 ng·h/mL. For the same molecule, the remaining at 1 h [10] was 101%, the bioavailability [11] was 63.2% and the Tmax [12] was 0.5 h.
In the case of `O=C(O)CNC(=O)c1nc(Cl)c2ccccc2c1O`, the inhibition (Mus musculus [13]) is reported as “Active”, the inhibition (Mus musculus [14]) is reported as “Active” and the inhibition (Mus musculus [15]) is reported as “Active”. The inhibition (Mus musculus [16]) was “Active”, the inhibition (Mus musculus [17]) was “Active” and the inhibition (Mus musculus [18]) was “Active”. The inhibition (Mus musculus [19]) was “Active”, the inhibition (Mus musculus [20]) was “Active” and the inhibition (Mus musculus [21]) was “Active”. The inhibition (Mus musculus [22]) was “Active”, the inhibition (Mus musculus [23]) was “Active” and the inhibition (Mus musculus [24]) was “Active”.
